Active and inactive are the calls of the source.
Columns and labels:
HL-60(TB) = experiment: Cytotoxicity against human HL-60(TB) cells assessed as growth inhibition after 72 hrs by […] assay; assay type: functional; conditions: HL-60, 72 h
How it was run: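 HL-60(TB) was tested within the NCI 60 human cancer cell line panel. Compounds that met the NCI single-dose activity criteria were retested on the full panel at 5 concentrations in 10-fold dilutions (10-4–10-8 M). GI50 is the molar concentration giving 50% inhibition of net cell growth; TGI was also reported.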

SR = experiment: Cytotoxicity against human SR cells assessed as growth inhibition after 72 hrs by MTT assay; assay type: functional
How it was run: (§1)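 NCI 60-cell-line panel screen. Compounds were tested at 5 concentrations in 10-fold dilution (10^-4 to 10^-8 M) across the full panel. GI50 was taken as the molar concentration giving 50% inhibition of net cell growth.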

COLO 205 = experiment: Cytotoxicity against human COLO205 cells assessed as growth inhibition after 72 hrs by MTT assay; assay type: functional; conditions: COLO 205, 72 h
HCC 2998 = experiment: Cytotoxicity against human HCC2998 cells assessed as growth inhibition after 72 hrs by MTT assay; assay type: functional; conditions: HCC 2998, 72 h
KM12 = experiment: Cytotoxicity against human KM12 cells assessed as growth inhibition after 72 hrs by MTT assay; assay type: functional; conditions: KM12, 72 h
U-251 = experiment: Cytotoxicity against human U251 cells assessed as growth inhibition after 72 hrs by MTT assay; assay type: functional; conditions: U-251, 72 h; how it was run: as §1
LOX IMVI = experiment: Cytotoxicity against human LOXIMVI cells assessed as growth inhibition after 72 hrs by MTT assay; assay type: functional
SK-MEL-5 = experiment: Cytotoxicity against human SK-MEL-5 cells assessed as growth inhibition after 72 hrs by MTT assay; assay type: functional; conditions: SK-MEL-5, 72 h; how it was run: as §1
[1] = Cytotoxicity against human UACC257 cells assessed as growth inhibition after 72 hrs by MTT assay; assay type: functional; conditions: UACC-257, 72 h; how it was run: as §1
[2] = Cytotoxicity against human NCI-ADR-RES cells assessed as growth inhibition after 72 hrs by MTT assay; assay type: functional
RXF 393 = experiment: Cytotoxicity against human RXF393 cells assessed as growth inhibition after 72 hrs by MTT assay; assay type: functional; conditions: RXF 393, 72 h; how it was run: as §1
MDA-MB-468 = experiment: Cytotoxicity against human MDA-MB-468 cells assessed as growth inhibition after 72 hrs by MTT assay; assay type: functional; conditions: MDA-MB-468, 72 h
Jurkat [3] = experiment: Cytotoxicity against human Jurkat cells assessed as growth inhibition after 72 hrs by MTT assay; assay type: functional
How it was run: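 Cells were grown in medium with 10% heat-inactivated FBS plus penicillin/streptomycin: RPMI-1640 for Jurkat and CEM, DMEM for A-431, HAM's F12 for LoVo. The doxorubicin-resistant LoVo subclone was kept with 0.1 µg/mL doxorubicin. Cells were seeded at 5x10^3 per well and pre-incubated 24 h at 37 °C.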

LoVo = experiment: Resistance index, ratio of GI50 for human LoVo/DX cells to GI50 for human LoVo cells; assay type: functional
How it was run: (§2)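 CEMVbl-100 (vinblastine-selected CEM) was grown in RPMI-1640 with 0.1 µg/mL vinblastine. LoVoDoxo was grown in HAM's F12 with 0.1 µg/mL doxorubicin; parental CEM and LoVo were grown without drug. Media had 10% FBS. 5x10^3 cells were seeded, preincubated 24 h at 37 °C, then exposed 72 h to compound (DMSO <1%). Read-out was MTT; GI50 came from dose-response curves of ≥3 experiments. RI = GI50 resistant / GI50 parental.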

CCRF-CEM = experiment: Cytotoxicity against human vinblastin-resistant CEM cells assessed as growth inhibition after 72 hrs by MTT assay; assay type: functional; how it was run: as §2
Jurkat [4] = experiment: Cell cycle arrest in human Jurkat cells assessed as accumulation at G1 phase at 0.25 uM after 24 hrs by propidium iodide staining-based flow cytometry (reference value: 62.6%); assay type: functional
Jurkat [5] = experiment: Cell cycle arrest in human Jurkat cells assessed as accumulation at G2/M phase at 0.25 uM after 24 hrs by propidium iodide staining-based flow cytometry (reference value: 21.9%); assay type: functional
Jurkat [6] = experiment: Cell cycle arrest in human Jurkat cells assessed as accumulation at subG1 phase at 0.25 uM after 24 hrs by propidium iodide staining-based flow cytometry (reference value: 5.3%); assay type: functional
[7] = Binding affinity to DNA (unknown origin) at compound to DNA ratio 0.01 to 0.04 by linear dichroism method
How it was run: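 Linear dichroism spectra were recorded at different compound/DNA ratios in 10 mM phosphate buffer, pH 7.2.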

[8] = biological target: T1, DNA topoisomerase 1 (Homo sapiens) (UniProt P11387); experiment: Inhibition of human DNA topoisomerase 1-mediated relaxation of supercoiled pBR322 plasmid DNA at 5 to 100 uM after 30 mins by agarose gel electrophoresis relative to untreated control
T1 sequence (whole entry): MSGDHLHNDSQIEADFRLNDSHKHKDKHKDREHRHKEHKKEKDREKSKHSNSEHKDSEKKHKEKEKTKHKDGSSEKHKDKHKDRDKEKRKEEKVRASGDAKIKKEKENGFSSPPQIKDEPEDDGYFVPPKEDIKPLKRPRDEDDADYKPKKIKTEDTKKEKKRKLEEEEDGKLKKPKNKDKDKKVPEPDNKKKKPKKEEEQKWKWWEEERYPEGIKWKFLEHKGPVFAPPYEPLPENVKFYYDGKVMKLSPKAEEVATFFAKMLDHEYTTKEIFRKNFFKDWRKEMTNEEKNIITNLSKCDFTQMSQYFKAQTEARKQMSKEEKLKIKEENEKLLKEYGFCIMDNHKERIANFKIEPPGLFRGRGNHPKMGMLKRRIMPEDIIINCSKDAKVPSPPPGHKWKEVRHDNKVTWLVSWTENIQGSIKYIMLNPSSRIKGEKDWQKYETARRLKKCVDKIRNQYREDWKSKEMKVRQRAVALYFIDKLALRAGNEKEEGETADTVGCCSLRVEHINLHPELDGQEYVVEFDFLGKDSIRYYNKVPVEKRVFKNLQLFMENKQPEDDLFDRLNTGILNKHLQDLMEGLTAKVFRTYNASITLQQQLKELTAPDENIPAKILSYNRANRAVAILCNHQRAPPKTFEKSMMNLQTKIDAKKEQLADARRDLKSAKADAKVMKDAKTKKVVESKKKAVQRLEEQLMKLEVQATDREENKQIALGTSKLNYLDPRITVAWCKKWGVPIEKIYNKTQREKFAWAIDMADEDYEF
How it was run: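 Human topoisomerase I (10 units) was incubated with 0.250 µg supercoiled pBR322 and compound (5-100 µM) for 30 min at 37 °C. Buffer: 50 mM Tris-HCl pH 7.5, 50 mM KCl, 0.5 mM DTT, 10 mM MgCl2, 0.1 mM EDTA, 30 µg/mL BSA. Reactions were stopped with 1% SDS and proteinase K (50 µg/mL, 30 min). Samples ran on 0.8% agarose in TAE at 20 V overnight, then were post-stained with ethidium bromide.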

Row | Compound | GI50 (HL-60(TB)) [nM] | GI50 (SR) [nM] | GI50 (COLO 205) [nM] | GI50 (HCC 2998) [nM] | GI50 (KM12) [nM] | GI50 (U-251) [nM] | GI50 (LOX IMVI) [nM] | GI50 (SK-MEL-5) [nM] | GI50 [1] [nM] | GI50 [2] [nM] | GI50 (RXF 393) [nM] | GI50 (MDA-MB-468) [nM] | GI50 (Jurkat [3]) [nM] | Ratio (LoVo) | GI50 (CCRF-CEM) [nM] | Activity (Jurkat [4]) [%] | Activity (Jurkat [5]) [%] | Activity (Jurkat [6]) [%] | Activity [7] | Activity [8]
1 | COc1ccc2c(c1)nnc1c3cccnc3[nH]c21 | 160 | 31 | 1130 | 8230 | 1220 | 930 | 760 | 5850 | 7490 | 1790 | 660 | 67 | 90 | 0.33 | 1020 | 30.2 | 45.7 | 27.8 | Active | Active
2 | COc1cc2nnc3c4cccnc4[nH]c3c2cc1OC | 190 | 39 | 2960 | 1950 | 1910 | 920 | 1410 | 7330 | 3320 |  | 710 | 230 |  |  |  |  |  |  |  | 
3 | O=Nc1c2cccnc2n2nnc3ccc(Cl)cc3c12 | 300 | 17 | 1000 | 8400 | 910 | 1270 | 1030 | 3820 | 3070 | 430 | 560 | 140 |  |  |  |  |  |  |  | 
4 | COc1ccc2c(c1)nnn1c3ncccc3c(N=O)c21 | 43 | 9 | 680 | 7230 | 1030 | 720 | 800 | 5010 | 8210 | 1420 | 310 | 32 | 90 | 0.51 | 440 | 35.5 | 39.4 | 22.5 | inactive | Active
5 | COc1cc2nnn3c4ncccc4c(N=O)c3c2cc1OC | 40 | 18 | 5260 | 1000 | 1380 | 600 | 920 | 12600 | 4540 | 380 | 400 | 160 | 200 | 1.11 | 510 | 37.3 | 47.3 | 18.7 | inactive | Active

— ChEMBL document CHEMBL3351507, “11H-Pyrido[3',2':4,5]pyrrolo[3,2-c]cinnoline and pyrido[3',2':4,5]pyrrolo[1,2-c][1,2,3]benzotriazine: two new ring systems with antitumor activity” (2014)
